High-throughput results from PubChem.
IDH1 mut inh = IDH1 R132H (human) inhibition. IDH1 R132H reductase, diaphorase/resazurin fluorescence, 60 min. hit rate 0.18% among 70,000. inhibition, % at 10 µM; in the data active means inhibition above about 34%; inconclusive means no clear call, values can overlap the other calls; inactive means below about 11%;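 further: 0% = DMSO and 100% = no enzyme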
T cruzi growth-1 = inhibitors of T. cruzi proliferation; T. cruzi beta-gal in NIH3T3, GalScreen luminescence, 90 h; inhibition, % at 8.34 µM; hit rate 5.9% among 77,000;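 active means mean inhibition above about 93%, with at least 55% of replicates each passing it, limit read from the data, passing the limit was not always enough; inconclusive means only one of those two conditions holds; inactive means neither condition holds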
GASC1 inh = inhibitors of human demethylase GASC-1 KDM4C; GST-KDM4C 2-372, H3K9me3 peptide, LANCE TR-FRET; inhibition, % at 12.5 µM; hit rate 0.15% among 96,000; AID 720574;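 active means mean replicate inhibition above about 25%, with at least 55% of replicates also reaching it, limit read from the data, passing the limit was not always enough; inconclusive means only one of those two conditions met; inactive means neither condition met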
Target sequence (Q9H3R0 2-372 limits assumed): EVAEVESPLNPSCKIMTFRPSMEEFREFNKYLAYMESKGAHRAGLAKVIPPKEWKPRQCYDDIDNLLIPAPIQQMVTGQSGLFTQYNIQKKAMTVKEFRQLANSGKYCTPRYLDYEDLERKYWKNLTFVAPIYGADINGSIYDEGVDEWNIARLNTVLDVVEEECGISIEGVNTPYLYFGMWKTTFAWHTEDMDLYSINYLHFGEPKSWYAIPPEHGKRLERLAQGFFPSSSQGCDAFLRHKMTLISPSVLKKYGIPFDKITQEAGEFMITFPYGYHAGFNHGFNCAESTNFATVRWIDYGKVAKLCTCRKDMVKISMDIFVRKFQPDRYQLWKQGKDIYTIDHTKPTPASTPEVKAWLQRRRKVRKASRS
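Test system – GST-tagged GASC-1 (JMJD2C) catalytic fragment, aa 2-372 · Medium – HEPES buffer, pH 7.5, plus ascorbate · Reagent – H3K9me3 peptide with Fe(II)/2OG · Compound – one test concentration per compound · Timing – 30 min reaction, 60 min detection, RT · Technique – TR-FRET with Eu antibody and ULight streptavidin, EDTA stop · Read-out basis – inhibition from TR-FRET ratio decrease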
Pf Dd2 inh = P. falciparum Dd2 growth inhibition; SYBR Green, 72 h; active compounds read low; activity change, % at 10 µM; hit rate 2.3% among 94,000; AID 1159554; in the data active means activity change below about -80%; inconclusive means no clear call, values can overlap the other calls
T cruzi growth-2 = Trypanosoma cruzi proliferation inhibition; shares compounds with T cruzi growth-1; T. cruzi beta-gal in NIH3T3, GalScreen luminescence, 90 h; inhibition, % at 8.35 µM; hit rate 72% among 5,600;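 active means mean replicate inhibition above about 95% and at least 55% of replicates individually reaching it, limit read from the data; inconclusive means only one of the two criteria is met; inactive means neither criterion is met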
T cruzi growth-3 = blocks T. cruzi growth in NIH3T3 host cells. hit rate 21% among 5,600. inhibition, % at 2.09 µM. shares compounds with T cruzi growth-1. T. cruzi beta-gal in NIH3T3, GalScreen luminescence, 90 h. AID 651740;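 active means mean inhibition above about 95%, with at least 55% of replicates also reaching it, limit read from the data; inconclusive means meets just one of the two conditions; inactive means meets neither condition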;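 further: plate controls were neutral control median for no effect and positive control median for full effect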
3T3 cytotox = NIH/3T3 (mouse) viability loss; shares compounds with T cruzi growth-1; NIH/3T3 viability, CellTiter-Glo ATP luminescence, 90 h; AID 651742; cytotoxicity (signal decrease), % at 8.35 µM; hit rate 14% among 5,600;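 active means mean signal decrease across replicates above about 35% based on untreated-well scatter, with enough replicates individually passing, limit read from the data; inconclusive means no rule stated though some were filed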;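 further: 0% = median of neutral control wells and 100% = median of positive control wells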
3T3 cytotox 2 = kills mouse NIH/3T3 fibroblasts. hit rate 56% among 5,600. inhibition, % at 24.9 µM. shares compounds with T cruzi growth-1. NIH/3T3 viability, CellTiter-Glo ATP luminescence, 90 h;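 active means mean loss of cell viability signal at or above a set limit, and enough replicates individually reaching it; inconclusive means meets only the mean limit or only the replicate share; inactive means meets neither condition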;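 further: 0% = median of neutral control wells and 100% = median of positive control wells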
Active calls of the source: *; u = inconclusive; x = no result shown; + = active, no number. Hits are enriched below; roughly 5.8% of the tested compounds scored in any of these assays.

SMILES	IDH1 mut inh	T cruzi growth-1	GASC1 inh	Pf Dd2 inh	T cruzi growth-2	T cruzi growth-3	3T3 cytotox	3T3 cytotox 2
CN1c2ccc(-c3ccc(F)cc3)cc2[C@@H]2[C@@H](CCN2C(=O)c2ccccn2)[C@H]1CO	x	35	2	-7	x	x	x	x
C[C@H](CO)N1C[C@H](C)[C@H](CN(C)C(=O)Cc2ccncc2)Oc2cc(C3=CCCCC3)ccc2S1(=O)=O	u	64	0	-69	x	x	x	x
COc1ccccc1C#Cc1ccc([C@H]2[C@H](C#N)N(C(=O)C3CCCC3)[C@H]2CO)cc1	x	x	1	-65	x	x	x	x
C[C@H](CO)N1C[C@H](C)[C@H](CN(C)C(=O)Nc2ccc(C(F)(F)F)cc2)Oc2c(NC(=O)C3CC3)cccc2C1=O	4	57	-2	1	x	x	x	x
COc1ccc(C#Cc2ccc3c(c2)O[C@H](CN(C)C(=O)NC2CCCCC2)[C@H](C)CN([C@H](C)CO)S3(=O)=O)cc1	-2	u	-3	-61	u	113*	-9	8
NC(=O)Nc1ccc2[nH]ncc2c1	1	x	x	x	x	x	x	x
CC(C)CC#Cc1ccc2c(c1)O[C@H](CN(C)Cc1ccc(F)cc1)[C@H](C)CN([C@@H](C)CO)S2(=O)=O	0	84	x	-59	x	x	x	x
C[C@@H]1CN([C@H](C)CO)C(=O)c2cccc(N(C)C)c2O[C@H]1CN(C)Cc1ccc(C(F)(F)F)cc1	x	101*	1	-28	51	12	-3	103*
CCCN1[C@@H]2c3ccc(C4=CCCCC4)c(=O)n3C[C@H]1[C@H](CO)[C@H]2C(=O)NCCc1ccncc1	x	x	0	-6	x	x	x	x
O=C(C[C@@H]1C[C@H]2c3cc(NC(=O)CC4CC4)ccc3O[C@H]2[C@H](CO)O1)NCc1cccnc1	0	109*	-2	13	88	0	3	7
C[C@@H]1CN([C@H](C)CO)C(=O)Cc2cc(NC(=O)Nc3ccccc3)ccc2O[C@H]1CN(C)CC1CC1	0	-38	0	-16	x	x	x	x
C[C@H](CO)N1C[C@H](C)[C@@H](CN(C)C(=O)Nc2ccc(C(F)(F)F)cc2)OCCCC[C@H](C)Oc2ccc(NS(=O)(=O)c3ccc(Cl)cc3)cc2C1=O	6	92	-2	-75	x	x	x	x
COc1ccc(S(=O)(=O)Nc2ccc3c(c2)C(=O)N([C@H](C)CO)C[C@H](C)[C@@H](CN(C)C(=O)NC(C)C)O3)cc1	0	-33	0	10	x	x	x	x
COCC(=O)N1CC[C@@H]2[C@H]1c1cc(-c3cccc(F)c3)ccc1N(C)[C@H]2CO	x	102*	1	25	107*	77	-5	4
C[C@@H]1CN([C@H](C)CO)C(=O)Cc2cc(NS(=O)(=O)c3ccc(Cl)cc3)ccc2O[C@H]1CN(C)Cc1ccc2c(c1)OCO2	1	113*	0	8	108*	86	14	3
CN1C(=O)c2cc(NC(=O)Nc3ccc(Cl)cc3)ccc2OC[C@@H]2O[C@H](CC(=O)NCCN3CCCCC3)CC[C@@H]21	x	103*	1	-23	108*	79	0	8
C[C@@H]1CN([C@H](C)CO)C(=O)c2cc(NC(=O)C3CCCCC3)ccc2O[C@@H](C)CCCCO[C@@H]1CN(C)C(=O)Nc1ccc2c(c1)OCO2	-2	x	0	-67	x	x	x	x
COCC(=O)N1CCCCN2[C@H](CO)[C@H](c3ccc(C#Cc4ccccc4)cc3)[C@@H]2C1	x	u	0	12	99*	37	44*	69*
COc1ccc(CN(C)C[C@@H]2OCCCC[C@H](C)Oc3ccc(NC(=O)Nc4cccc5ccccc45)cc3C(=O)N([C@@H](C)CO)C[C@@H]2C)cc1	-6	u	-1	u	103*	96*	25	103*
C[C@H](CO)N1C[C@H](C)[C@@H](CN(C)Cc2ccc3c(c2)OCO3)OCCCC[C@H](C)Oc2ccc(NS(=O)(=O)c3ccc(F)cc3)cc2C1=O	x	69	0	-50	x	x	x	x
C[C@@H]1CN([C@@H](C)CO)S(=O)(=O)c2ccc(C#CC3CCCC3)cc2O[C@H]1CN(C)C(=O)Cc1ccncc1	x	113*	-2	-86*	99*	47	21	72*
CCc1csc(N2[C@H](CO)[C@H](c3ccc(-c4ccc(F)cc4)cc3)[C@@H]2C#N)n1	x	98*	-4	-2	108*	43	21	91*
C[C@@H]1CCCCO[C@H](CN(C)Cc2ccccc2)[C@@H](C)CN([C@@H](C)CO)C(=O)c2cc(NC(=O)c3ccccc3)ccc2O1	1	78	0	-74	x	x	x	x
COc1ccc(C#Cc2ccc([C@H]3[C@@H](CO)N4CCCCN(Cc5ccccc5F)C[C@H]34)cc2)cc1	x	-9	-1	-72	x	x	x	x
C[C@@H]1CN([C@H](C)CO)S(=O)(=O)c2ccc(C#CC3CC3)cc2O[C@@H]1CN(C)C(=O)Nc1cc(F)ccc1F	-1	105*	-1	-32	109*	55	-15	-1
SMILES	IDH1 mut inh	T cruzi growth-1	GASC1 inh	Pf Dd2 inh	T cruzi growth-2	T cruzi growth-3	3T3 cytotox	3T3 cytotox 2
CCCNC(=O)N1[C@@H]2c3ccc(-c4ccc(F)cc4)c(=O)n3C[C@@H]2[C@@H](CO)[C@@H]1C(=O)N1CCCCC1	x	102*	-1	x	0	0	-14	21
Cc1ccc(S(=O)(=O)N(C)C[C@H]2OCCCC[C@@H](C)Oc3ccc(NS(=O)(=O)c4cccs4)cc3C(=O)N([C@@H](C)CO)C[C@@H]2C)cc1	2	u	0	-14	107*	53	-3	15
COc1ccc(CN(C)C[C@@H]2Oc3c(NC(=O)Nc4ccc5c(c4)OCO5)cccc3C(=O)N([C@@H](C)CO)C[C@H]2C)cc1	2	83	0	-7	x	x	x	x
C[C@@H]1CN([C@H](C)CO)C(=O)c2cc(C#Cc3ccccc3F)cnc2O[C@@H]1CN(C)S(=O)(=O)c1ccccc1	-4	116*	7	-36	98*	64	22	68*
CC=Cc1ccc2n(c1=O)C[C@@H]1[C@@H](CO)[C@H](C(=O)NCCCN(C)C)[C@H]2N1C(=O)c1ccccc1F (mixture of isomers)	x	+	0	x	57	-62	-3	8
COc1ccc(CN(C)C[C@H]2OCCCC[C@H](C)Oc3ccc(NC(=O)Nc4cccc5ccccc45)cc3C(=O)N([C@@H](C)CO)C[C@H]2C)cc1	2	u	-4	u	106*	92	25	u
COc1ccccc1S(=O)(=O)N1CC[C@@H]2[C@@H](CO)N(C)c3ccc(-c4cccc(C#N)c4)cc3[C@@H]21	x	97*	2	-7	106*	72	15	19
C[C@@H]1CN([C@@H](C)CO)C(=O)c2cc(NC(=O)Nc3ccc(C(F)(F)F)cc3)ccc2O[C@@H](C)CCCCO[C@H]1CN(C)Cc1ccc2c(c1)OCO2	x	u	1	-70	100*	112*	21	105*
